ChEMBL document CHEMBL1140194, “Convenient access to 1,3,4-trisubstituted pyrazoles carrying 5-nitrothiophene moiety via 1,3-dipolar cycloaddition of sydnones with acetylenic ketones and their antimicrobial evaluation” (2008)
In brackets after ≈: the same amount, converted by molar mass.

Key:
Type in all cases: functional
Pseudomonas aeruginosa = experiment: Antimicrobial activity against sPseudomonas aeruginosa ATCC 27853 after 16 to 18 hrs by serial dilution method
In short: (§1)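 Compounds were dissolved in dimethylformamide as stock. An 18-h broth culture was inoculated by loop into nutrient broth and grown 4 h at 37 °C. Stock was serially diluted by 0.5 mL transfers across tubes 1–10, with tube 11 as growth control. About 0.5 mL diluted culture was added per tube, then incubated at 37 °C for 16–18 h. Reference drugs: nitrofurazone for bacteria, fluconazole for Candida.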

Bacillus subtilis = experiment: Antimicrobial activity against Bacillus subtilis after 16 to 18 hrs by serial dilution method; in short: as §1
Escherichia coli = experiment: Antimicrobial activity against sEscherichia coli ATCC 25922 after 16 to 18 hrs by serial dilution method; in short: as §1
Staphylococcus aureus = experiment: Antimicrobial activity against Staphylococcus aureus ATCC 25923 after 16 to 18 hrs by serial dilution method; in short: as §1
Candida albicans = experiment: Antimicrobial activity against Candida albicans NCIM 3100 after 16 to 18 hrs by serial dilution method; in short: as §1

SMILES	MIC (Pseudomonas aeruginosa) [µg/mL]	MIC (Bacillus subtilis) [µg/mL]	MIC (Escherichia coli) [µg/mL]	MIC (Staphylococcus aureus) [µg/mL]	MIC (Candida albicans) [µg/mL]
Cc1ccc(-n2cc(C(=O)c3ccccc3)c(-c3ccc([N+](=O)[O-])s3)n2)cc1	0.25 (≈ 0.642 µM)	0.25 (≈ 0.642 µM)	0.25 (≈ 0.642 µM)	0.25 (≈ 0.642 µM)	0.25 (≈ 0.642 µM)
O=C(c1ccccc1)c1cn(-c2ccccc2)nc1-c1ccc([N+](=O)[O-])s1	0.25 (≈ 0.666 µM)	0.25 (≈ 0.666 µM)	0.25 (≈ 0.666 µM)	0.25 (≈ 0.666 µM)	0.25 (≈ 0.666 µM)
O=C(c1ccc(Cl)cc1)c1cn(-c2ccccc2)nc1-c1ccc([N+](=O)[O-])s1	0.125 (≈ 0.305 µM)	0.125 (≈ 0.305 µM)	0.125 (≈ 0.305 µM)	0.125 (≈ 0.305 µM)	0.125 (≈ 0.305 µM)
Cc1ccc(-n2cc(C(=O)c3ccc(Cl)cc3)c(-c3ccc([N+](=O)[O-])s3)n2)cc1	0.125 (≈ 0.295 µM)	0.125 (≈ 0.295 µM)	0.125 (≈ 0.295 µM)	0.125 (≈ 0.295 µM)	0.125 (≈ 0.295 µM)
Cc1ccc(C(=O)c2cn(-c3ccc(C)cc3)nc2-c2ccc([N+](=O)[O-])s2)cc1	0.125 (≈ 0.31 µM)	0.125 (≈ 0.31 µM)	0.125 (≈ 0.31 µM)	0.125 (≈ 0.31 µM)	0.125 (≈ 0.31 µM)
COc1ccc(-n2cc(C(=O)c3ccccc3)c(-c3ccc([N+](=O)[O-])s3)n2)cc1	0.25 (≈ 0.617 µM)	0.25 (≈ 0.617 µM)	0.25 (≈ 0.617 µM)	0.25 (≈ 0.617 µM)	0.25 (≈ 0.617 µM)
Cc1ccc(C(=O)c2cn(-c3ccccc3)nc2-c2ccc([N+](=O)[O-])s2)cc1	0.25 (≈ 0.642 µM)	0.25 (≈ 0.642 µM)	0.25 (≈ 0.642 µM)	0.25 (≈ 0.642 µM)	0.25 (≈ 0.642 µM)
COc1ccc(-n2cc(C(=O)c3ccc(Cl)cc3)c(-c3ccc([N+](=O)[O-])s3)n2)cc1	0.25 (≈ 0.568 µM)	0.25 (≈ 0.568 µM)	0.25 (≈ 0.568 µM)	0.25 (≈ 0.568 µM)	0.125 (≈ 0.284 µM)
OC(Cn1cncn1)(Cn1cncn1)c1ccc(F)cc1F [FLUCONAZOLE]					0.25 (≈ 0.816 µM)
COc1ccc(-n2cc(C(=O)c3ccc(C)cc3)c(-c3ccc([N+](=O)[O-])s3)n2)cc1	0.25 (≈ 0.596 µM)	0.25 (≈ 0.596 µM)	0.25 (≈ 0.596 µM)	0.25 (≈ 0.596 µM)	0.25 (≈ 0.596 µM)
COc1ccc(C(=O)c2cn(-c3ccccc3)nc2-c2ccc([N+](=O)[O-])s2)cc1	0.25 (≈ 0.617 µM)	0.25 (≈ 0.617 µM)	0.25 (≈ 0.617 µM)	0.25 (≈ 0.617 µM)	0.25 (≈ 0.617 µM)
NC(=O)N/N=C/c1ccc([N+](=O)[O-])o1 [NITROFURAZONE]	0.25 (≈ 1.26 µM)	0.25 (≈ 1.26 µM)	0.25 (≈ 1.26 µM)	0.25 (≈ 1.26 µM)	
